Measured values reported in ChEMBL document CHEMBL1250442, “Inhibiting gene expression at transcription start sites in chromosomal DNA with antigene RNAs” (Nat Chem Biol, 2005).
Activity calls are given as the source filed them. The rule behind the calls is not given here.

Tests used:
[1] = system: T47D; experiment: Cytotoxicity against human T47D cells assessed as effect on cellular morphology; assay type: cell-based
[2] = system: T47D; experiment: Inhibition of PR-B mRNA gene expression in human T47D cells at 100 nM by syber green assay; assay type: functional
How it was run: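 T47D cells in RPMI-1640 with 10% FBS, NEAA, insulin, 37 °C, 5% CO2. Plated two days before transfection without antibiotics. Oligofectamine-mediated duplex RNA transfection at 100 nM final, medium changed at 24 h, harvest five days post-transfection. Total RNA extracted with TRIzol. hPR mRNA quantified by SYBR Green qPCR: 50 °C 2 min, 95 °C 10 min, then 40 cycles of 95 °C 15 s / 60 °C 1 min.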

[3] = system: T47D; experiment: Inhibition of PR-A mRNA gene expression in human T47D cells at 100 nM by syber green assay; assay type: functional
How it was run: (§1)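 T47D cells plated at 80,000/well without antibiotics two days before Oligofectamine transfection with agRNA duplex (25 or 100 nM final); medium changed at 24 h, harvest day 5 unless stated otherwise. TRIzol total RNA; PR mRNA by real-time PCR with SYBR Green: 50 °C 2 min, 95 °C 10 min, 40 cycles 95 °C 15 s/60 °C 1 min.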

[4] = system: T47D; experiment: Effect of DNA methylation at (+166) CpG site near PR-B transcription start site (-13) in human T47D cells by sodium bisulfite sequencing analysis; assay type: functional, cell-based
How it was run: (§2)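 T47D cells grown in RPMI-1640 with 10% FBS, 0.5% NEAA, insulin and P/S at 37 °C, 5% CO2. They were plated at 80,000 cells/well 2 days before lipid transfection with 25 nM or 100 nM duplex, with medium changed at 24 h. Cells were harvested 5 days post-transfection. 100 ng bisulfite-treated DNA was PCR-amplified, and products were TA-cloned. 5–15 colonies per plate were sequenced.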

[5] = system: T47D; experiment: Effect of DNA methylation at (+362) CpG site near PR-B transcription start site (-13) in human T47D cells by sodium bisulfite sequencing analysis; assay type: functional, cell-based; how it was run: as §2
[6] = system: T47D; experiment: Effect of DNA methylation at (+162) CpG site near PR-B transcription start site (-13) in human T47D cells by sodium bisulfite sequencing analysis; assay type: functional, cell-based; how it was run: as §2
[7] = system: T47D; experiment: Effect of DNA methylation at (+112) CpG site near PR-B transcription start site (-13) in human T47D cells by sodium bisulfite sequencing analysis; assay type: functional, cell-based; how it was run: as §2
[8] = system: T47D; experiment: Effect of DNA methylation at (+337) CpG site near PR-B transcription start site (-13) in human T47D cells by sodium bisulfite sequencing analysis; assay type: functional, cell-based; how it was run: as §2
[9] = system: T47D; experiment: Effect of DNA methylation at (+190) CpG site near PR-B transcription start site (-13) in human T47D cells by sodium bisulfite sequencing analysis; assay type: functional, cell-based; how it was run: as §2
[10] = system: T47D; experiment: Effect of DNA methylation at (+356) CpG site near PR-B transcription start site (-13) in human T47D cells by sodium bisulfite sequencing analysis; assay type: functional, cell-based; how it was run: as §2
[11] = system: T47D; experiment: Inhibition of PR-A gene expression in human T47D cells at 25 nM by syber green assay in presence of 10 nM estradiol; assay type: functional, cell-based
[12] = system: T47D; experiment: Effect of DNA methylation at (+335) CpG site near PR-B transcription start site (-13) in human T47D cells by sodium bisulfite sequencing analysis; assay type: functional, cell-based; how it was run: as §2
[13] = system: T47D; experiment: Effect of DNA methylation at (+398) CpG site near PR-B transcription start site (-13) in human T47D cells by sodium bisulfite sequencing analysis; assay type: functional, cell-based; how it was run: as §2
[14] = system: T47D; experiment: Effect of DNA methylation at (+319) CpG site near PR-B transcription start site (-13) in human T47D cells by sodium bisulfite sequencing analysis; assay type: functional, cell-based; how it was run: as §2
[15] = system: T47D; experiment: Inhibition of PR-B gene expression in human T47D cells at 25 nM by syber green assay in presence of 10 nM estradiol; assay type: functional, cell-based
[16] = system: T47D; experiment: Effect of DNA methylation at (-75) CpG site near PR-B transcription start site (-13) in human T47D cells by sodium bisulfite sequencing analysis; assay type: functional, cell-based
How it was run: (§3)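 T47D cells (RPMI-1640, 10% FBS, NEAA, insulin; 37 °C, 5% CO2) transfected with agRNA duplexes via Oligofectamine, medium changed at 24 h. Genomic DNA bisulphite-treated, regions around AR and hPR-B start sites PCR-amplified (HotStarTaq, 100 ng treated DNA), gel-purified, TOPO TA cloned; 5–15 colonies per plate miniprepped and sequenced.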

[17] = system: T47D; experiment: Effect of DNA methylation at (+216) CpG site near PR-B transcription start site (-13) in human T47D cells by sodium bisulfite sequencing analysis; assay type: functional, cell-based; how it was run: as §2
[18] = system: T47D; experiment: Effect of DNA methylation at (+149) CpG site near PR-B transcription start site (-13) in human T47D cells by sodium bisulfite sequencing analysis; assay type: functional, cell-based; how it was run: as §2
[19] = system: T47D; experiment: Effect of DNA methylation at (+267) CpG site near PR-B transcription start site (-13) in human T47D cells by sodium bisulfite sequencing analysis; assay type: functional, cell-based; how it was run: as §2
[20] = system: T47D; experiment: Effect of DNA methylation at (+125) CpG site near PR-B transcription start site (-13) in human T47D cells by sodium bisulfite sequencing analysis; assay type: functional, cell-based; how it was run: as §2
[21] = system: T47D; experiment: Effect of DNA methylation at (+353) CpG site near PR-B transcription start site (-13) in human T47D cells by sodium bisulfite sequencing analysis; assay type: functional, cell-based; how it was run: as §2
[22] = system: T47D; experiment: Inhibition of PR-B gene expression in human T47D cells at 25 nM by syber green assay; assay type: functional; how it was run: as §1
[23] = system: T47D; experiment: Effect of DNA methylation at (+173) CpG site near PR-B transcription start site (-13) in human T47D cells by sodium bisulfite sequencing analysis; assay type: functional, cell-based; how it was run: as §2
[24] = system: T47D; experiment: Effect of DNA methylation at (-112) CpG site near PR-B transcription start site (-13) in human T47D cells by sodium bisulfite sequencing analysis; assay type: functional, cell-based; how it was run: as §3
[25] = system: T47D; experiment: Effect of DNA methylation at (+379) CpG site near PR-B transcription start site (-13) in human T47D cells by sodium bisulfite sequencing analysis; assay type: functional, cell-based; how it was run: as §2
[26] = system: T47D; experiment: Effect of DNA methylation at (+20) CpG site near PR-B transcription start site (-13) in human T47D cells by sodium bisulfite sequencing analysis; assay type: functional, cell-based; how it was run: as §2
[27] = system: T47D; experiment: Effect of DNA methylation at (+295) CpG site near PR-B transcription start site (-13) in human T47D cells by sodium bisulfite sequencing analysis; assay type: functional, cell-based; how it was run: as §2
[28] = system: T47D; experiment: Effect of DNA methylation at (+45) CpG site near PR-B transcription start site (-13) in human T47D cells by sodium bisulfite sequencing analysis; assay type: functional, cell-based; how it was run: as §3
[29] = system: T47D; experiment: Effect of DNA methylation at (+41) CpG site near PR-B transcription start site (-13) in human T47D cells by sodium bisulfite sequencing analysis; assay type: functional, cell-based; how it was run: as §2
[30] = system: T47D; experiment: Effect of DNA methylation at (+107) CpG site near PR-B transcription start site (-13) in human T47D cells by sodium bisulfite sequencing analysis; assay type: functional, cell-based; how it was run: as §2
[31] = system: T47D; experiment: Inhibition of PR-A gene expression in human T47D cells at 25 nM by syber green assay; assay type: functional; how it was run: as §1
[32] = system: T47D; experiment: Effect of DNA methylation at (+225) CpG site near PR-B transcription start site (-13) in human T47D cells by sodium bisulfite sequencing analysis; assay type: functional, cell-based; how it was run: as §2
[33] = system: T47D; experiment: Effect of DNA methylation at (-46) CpG site near PR-B transcription start site (-13) in human T47D cells by sodium bisulfite sequencing analysis; assay type: functional, cell-based; how it was run: as §3
[34] = system: T47D; experiment: Effect of DNA methylation at (-23) CpG site near PR-B transcription start site (-13) in human T47D cells by sodium bisulfite sequencing analysis; assay type: functional, cell-based; how it was run: as §3

## Cc1cn([C@H]2C[C@H](OP(=O)(O)OC[C@H]3O[C@@H](n4cc(C)c(=O)[nH]c4=O)C[C@@H]3O)[C@@H](COP(=O)(O)O[C@H]3[C@@H](O)[C@H](n4ccc(N)nc4=O)O[C@@H]3COP(=O)(O)O[C@H]3[C@@H](O)[C@H](n4ccc(N)nc4=O)O[C@@H]3COP(=O)(O)O[C@H]3[C@@H](O)[C@H](n4cnc5c(N)ncnc54)O[C@@H]3COP(=O)(O)O[C@H]3[C@@H](O)[C@H](n4ccc(N)nc4=O)O[C@@H]3COP(=O)(O)O[C@H]3[C@@H](O)[C@H](n4cnc5c(N)ncnc54)O[C@@H]3COP(=O)(O)O[C@H]3[C@@H](O)[C@H](n4ccc(N)nc4=O)O[C@@H]3COP(=O)(O)O[C@H]3[C@@H](O)[C@H](n4ccc(N)nc4=O)O[C@@H]3COP(=O)(O)O[C@H]3[C@@H](O)[C@H](n4ccc(=O)[nH]c4=O)O[C@@H]3COP(=O)(O)O[C@H]3[C@@H](O)[C@H](n4cnc5c(=O)[nH]c(N)nc54)O[C@@H]3COP(=O)(O)O[C@H]3[C@@H](O)[C@H](n4cnc5c(N)ncnc54)O[C@@H]3COP(=O)(O)O[C@H]3[C@@H](O)[C@H](n4ccc(N)nc4=O)O[C@@H]3COP(=O)(O)O[C@H]3[C@@H](O)[C@H](n4ccc(N)nc4=O)O[C@@H]3COP(=O)(O)O[C@H]3[C@@H](O)[C@H](n4cnc5c(=O)[nH]c(N)nc54)O[C@@H]3COP(=O)(O)O[C@H]3[C@@H](O)[C@H](n4ccc(N)nc4=O)O[C@@H]3COP(=O)(O)O[C@H]3[C@@H](O)[C@H](n4ccc(=O)[nH]c4=O)O[C@@H]3COP(=O)(O)O[C@H]3[C@@H](O)[C@H](n4ccc(N)nc4=O)O[C@@H]3COP(=O)(O)O[C@H]3[C@@H](O)[C@H](n4ccc(=O)[nH]c4=O)O[C@@H]3COP(=O)(O)O[C@H]3[C@@H](O)[C@H](n4ccc(N)nc4=O)O[C@@H]3COP(=O)(O)O[C@H]3[C@@H](O)[C@H](n4ccc(=O)[nH]c4=O)O[C@@H]3CO)O2)c(=O)[nH]c1=O
[1]
  Activity: Non-toxic
[2]
  inhibition at 0.1 µM: < 20%
[3]
  inhibition at 0.1 µM: < 20%

## Cc1cn(CC(=O)N(CCNC(=O)CN(CCNC(=O)CN(CCNC(=O)CN(CCNC(=O)CN(CCNC(=O)CN(CCNC(=O)CN(CCNC(=O)CN(CCNC(=O)CN(CCNC(=O)CN(CCNC(=O)CN(CCNC(=O)CN(CCNC(=O)CN(CCNC(=O)CN(CCNC(=O)CN(CCNC(=O)CN(CCNC(=O)CN(CCNC(=O)CN(CCNC(=O)CN(CCNC(=O)CN(CCNC(=O)CN)C(=O)Cn2cnc3c(N)ncnc32)C(=O)Cn2cnc3c(N)ncnc32)C(=O)Cn2cnc3c(=O)[nH]c(N)nc32)C(=O)Cn2ccc(N)nc2=O)C(=O)Cn2ccc(=O)[nH]c2=O)C(=O)Cn2cnc3c(=O)[nH]c(N)nc32)C(=O)Cn2ccc(=O)[nH]c2=O)C(=O)Cn2ccc(N)nc2=O)C(=O)Cn2ccc(=O)[nH]c2=O)C(=O)Cn2cnc3c(=O)[nH]c(N)nc32)C(=O)Cn2cnc3c(=O)[nH]c(N)nc32)C(=O)Cn2ccc(N)nc2=O)C(=O)Cn2ccc(N)nc2=O)C(=O)Cn2cnc3c(N)ncnc32)C(=O)Cn2cnc3c(=O)[nH]c(N)nc32)C(=O)Cn2ccc(=O)[nH]c2=O)C(=O)Cn2ccc(N)nc2=O)C(=O)Cn2ccc(N)nc2=O)C(=O)Cn2cnc3c(N)ncnc32)CC(=O)NCCN(CC(=O)NCC(=O)O)C(=O)Cn2cc(C)c(=O)[nH]c2=O)c(=O)[nH]c1=O
[4]
  Activity: inactive
[5]
  Activity: inactive
[6]
  Activity: inactive
[7]
  Activity: inactive
[8]
  Activity: inactive
[9]
  Activity: inactive
[10]
  Activity: inactive
[11]
  inhibition: Active
[12]
  Activity: inactive
[13]
  Activity: inactive
[14]
  Activity: inactive
[15]
  inhibition: Active
[16]
  Activity: inactive
[17]
  Activity: inactive
[18]
  Activity: inactive
[19]
  Activity: inactive
[20]
  Activity: inactive
[21]
  Activity: inactive
[22]
  inhibition at 0.025 µM: 80%
[23]
  Activity: inactive
[24]
  Activity: inactive
[25]
  Activity: inactive
[2]
  inhibition at 0.1 µM: 100%
[26]
  Activity: inactive
[27]
  Activity: inactive
[28]
  Activity: inactive
[29]
  Activity: inactive
[30]
  Activity: inactive
[3]
  inhibition at 0.1 µM: 100%
[31]
  inhibition at 0.025 µM: 72%
[32]
  Activity: inactive
[33]
  Activity: inactive
[34]
  Activity: inactive
